# Entries after “also recorded” stand apart in the source; their conditions may differ. Like-named read-outs stand apart in the source and are kept apart here.
# Key:
# [1] = rats, 7 days, cited from earlier work
# [2] = Single-dose pharmacokinetics of 9cUAB30 in healthy volunteers; format: in vivo, human
# [3] = Toxicity / adverse events; format: in vivo, human
# Outline: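 Healthy adults aged 18-65 years took one oral dose (5, 10 or 20 mg) in the morning on an empty stomach. Dose cohorts were escalated in sequence and subjects stayed 24 h as inpatients. Toxicity was assessed on day 8, with contact on day 30, and graded by NCI-CTCAE. Serum TG was taken at screening, 24 h and day 8. Dose versus TG change was tested by Jonckheere-Terpstra.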
# [4] = Stability of 9cUAB30 in spiked human plasma and urine stored at -70 °C; format: in vitro ADME
# Outline: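 Blank human plasma and urine were spiked from a 1 μg/mL stock standard to 10 and 40 ng/mL (plasma, urine) and 100 ng/mL (urine only), then held at -70 °C for 12 weeks. Samples were run in triplicate by LC-MS/MS after liquid-liquid extraction with 9-cis-RA as internal standard. LLOQ was 1.56 ng/mL.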
# Human hepatocytes = conditions: treatment up to 50 μmol/L; cited from earlier work
# [5] = tested on: human breast cancer cells; conditions: cited from earlier work
# [6] = tested on: N-methyl-N-nitrosourea (MNU)-induced mammary cancer; conditions: cited from earlier work; for average tumors per animal: controls 6.0
# RAR = conditions: relative to 9-cis-RA and other RA; cited from earlier work
# colony formation = conditions: 0.1 μmol/L (29 ng/mL); cited from earlier work
# [7] = tested on: KLF4-mediated tumor initiation; conditions: cited from earlier work
# [8] = doses significantly higher than needed for chemopreventive activity; cited from earlier work
# [9] = single dose 5, 10 or 20 mg, 14 subjects
# [10] = single dose 5, 10 or 20 mg, all subjects n = 14
compound,measurement,setting,value
"CC1=C(/C=C/C(C)=C\C=C\C(C)=C\C(=O)O)C(C)(C)CCC1 [9-cis-RA, 9-cis-retinoic acid, reference compound]",increase of serum TGs compared to untreated controls,[1]; 60 mg/kg of diet,5 fold
"CC(=C/C=C/C(C)=C/C(=O)O)/C=C1\CCCc2ccccc21 [9cUAB30, (2E,4E,6Z,8E)-8-(3′,4′-Dihydro-1′(2′H)-naphthalen-1′-ylidene)-3,7-dimethyl-2,4,6-octatrienoic Acid]",dose required to achieve maximal concentrations of 0.294 μg/mL,"[2]; assuming 1 compartment, first-order elimination, extrapolated from 20-mg dose",60 mg
same,CL renal,"[2]; human, urine and plasma, po",0.3 to 1.72 mL/min
same,oral availability,"[2]; single oral dose, fasted healthy volunteers",orally available
same,patients with grade 2 toxicity,"[3]; 10-mg dose level, 6 subjects",1
same,Mean TG levels,"[3]; day 8, all subjects, screening 116 ± 34.8",114 ± 44.5
same,change in TG levels from baseline,"[3]; differences between the treatment groups 5, 10, 20 mg",not statistically significant; also recorded: did not significantly increase change in serum TGs
same,subjects with ≥ grade 2 toxicity,[3]; dose level 5 mg,No subjects
same,subjects with ≥ grade 2 toxicity,[3]; dose level 20 mg,No subjects
same,grade 3 or 4 toxicities,[3]; [9],no grade 3 or 4 toxicities reported
same,patients experiencing grade 2 toxicity,[3]; [9],1
same,tolerability,[3]; [9],well tolerated
same,"Diarrhea, Grade II, patients (%)",[3]; [10],0
same,"Dizziness, Grade I, patients (%)",[3]; [10],0
same,"Elevated chloride, Grade II, patients (%)",[3]; [10],0
same,"Elevation in cholesterol, Grade II, patients (%)",[3]; [10],0
same,"Elevation in triglycerides, Grade II, patients (%)",[3]; [10],0
same,"Fatigue, Grade I, patients (%)",[3]; [10],0
same,"Headache, Grade II, patients (%)",[3]; [10],0
same,"Nasal congestion, Grade II, patients (%)",[3]; [10],0
same,"Nausea and vomiting, Grade I, patients (%)",[3]; [10],0
same,"Reduced hemoglobin, Grade II, patients (%)",[3]; [10],0
same,stability in plasma,"[4]; human plasma, −70 °C, 10 and 40 ng/mL",stable for 12 weeks
same,stability in urine,"[4]; human urine, −70 °C, 10, 40 and 100 ng/mL",stable for 12 weeks
same,cytotoxicity,Human hepatocytes,no signs of cytotoxicity
same,cell proliferation,[5],significant inhibition of cell proliferation
same,decrease of MNU-induced mammary cancer incidence compared to controls,[6]; 200 mg/kg/d diet,63%
same,average tumors per animal,[6]; 9cUAB30 150 mg/kg of diet,4.3 tumors per animal
same,effect on serum TG levels,[1]; 200 or 800 mg/kg of diet,did not affect serum TG levels
same,RAR-binding activity,RAR,little or no RAR-binding activity
same,"colony formation, % of untreated cells",colony formation,62%
same,concentration required to prevent KLF4-mediated tumor initiation,[7],1 µmol/L
same,concentration required to prevent KLF4-mediated tumor initiation,[7]; printed conversion of 1 μmol/L,294 ng/mL
same,toxicity in animal models,[8],toxicity was not reported
"CC/C(=C(\c1ccccc1)c1ccc(OCCN(C)C)cc1)c1ccccc1 [tamoxifen, reference compound]",average tumors per animal,[6]; tamoxifen 0.4 mg/kg of diet,4.6 tumors per animal

# Reference: paper PMC3204611 (Cancer prevention research (Philadelphia, Pa.), 2010)
